Tests used:
[1] = target: T1, Vitamin D3 receptor (Rattus norvegicus) (UniProt P13053); assay: Ratio of 1alpha,25-(OH)2D3 Ki to compound Ki for full-length recombinant rat vitamin D receptor after 30 mins by liquid scintillation counting
T1 sequence (whole entry): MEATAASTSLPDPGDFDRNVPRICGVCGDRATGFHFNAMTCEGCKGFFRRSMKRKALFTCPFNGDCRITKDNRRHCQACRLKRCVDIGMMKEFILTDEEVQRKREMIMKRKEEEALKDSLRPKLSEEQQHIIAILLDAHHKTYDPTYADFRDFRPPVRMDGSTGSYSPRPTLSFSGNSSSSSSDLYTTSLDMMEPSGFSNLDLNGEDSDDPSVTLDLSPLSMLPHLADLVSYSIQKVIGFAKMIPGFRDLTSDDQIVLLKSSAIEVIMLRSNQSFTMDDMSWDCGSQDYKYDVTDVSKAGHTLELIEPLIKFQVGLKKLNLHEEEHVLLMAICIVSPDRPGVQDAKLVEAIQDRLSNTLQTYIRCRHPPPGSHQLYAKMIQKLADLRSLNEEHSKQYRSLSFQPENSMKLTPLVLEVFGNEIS
Summary of the method: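 Competitive binding to VDR was run against radiolabeled 1α,25-(OH)₂D₃ at 1 nM. […] Duplicate determinations were made on two separate occasions. Each value is the mean of the 1α,25-(OH)₂D₃ Ki divided by the analogue Ki.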

HL-60 = assay: Ratio of 1alpha,25-(OH)2D3 ED50 to compound ED50 for induction of human HL60 cell differentiation by nitro blue tetrazolium reduction assay; assay type: functional
Summary of the method: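 HL-60 promyelocytes were scored for maturation to monocytes as the percentage of cells reducing nitro blue tetrazolium. ED₅₀, the concentration giving 50% maturation, was taken from dose−response curves. The experiment was run in duplicate twice. Each value is the mean of the 1α,25-(OH)₂D₃ ED₅₀ divided by the analogue ED₅₀.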

[2] = target: T1, Vitamin D3 receptor (Rattus norvegicus); assay: Ratio of 1alpha,25-(OH)2D3 ED50 to compound ED50 for VDR-mediated 24-hydroxylase gene expression in rat ROS 17/2.8 cells after 16 hrs by luciferase reporter assay; assay type: cell-based
Summary of the method: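 Rat osteosarcoma cells stably transfected with a 24-hydroxylase gene reporter plasmid were used as a transcription assay. ED₅₀ is the concentration raising luciferase activity by 50%, taken from dose−response curves. Each value is the ratio of the 1α,25-(OH)₂D₃ ED₅₀ to the analogue ED₅₀.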

Rattus norvegicus [3] = assay: Effect on bone calcium mobilization in weanling Sprague-Dawley rat assessed as serum calcium level at 87 pmol/day, ip administered as 4 consecutive daily doses measured 24 hrs after last dose (reference value: 4.2 to 4.9 mg/dL); assay type: functional
Rattus norvegicus [4] = assay: Effect on bone calcium mobilization in weanling Sprague-Dawley rat assessed as serum calcium level at 780 pmol/day, ip administered as 4 consecutive daily doses measured 24 hrs after last dose (reference value: 4.2 to 4.9 mg/dL); assay type: functional
Rattus norvegicus [5] = assay: Effect on intestinal calcium transport in weanling Sprague-Dawley rat assessed as increase in ratio of serosal to mucosal calcium level at 780 pmol/day, ip administered as 4 consecutive daily doses measured 24 hrs after last dose; assay type: functional
Rattus norvegicus [6] = assay: Effect on intestinal calcium transport in weanling Sprague-Dawley rat assessed as increase in ratio of serosal to mucosal calcium level at 87 pmol/day, ip administered as 4 consecutive daily doses measured 24 hrs after last dose; assay type: functional
Rattus norvegicus [7] = assay: Effect on bone calcium mobilization in weanling Sprague-Dawley rat assessed as serum calcium level at 32 pmol/day, ip administered as 4 consecutive daily doses measured 24 hrs after last dose (reference value: 4.2 to 4.9 mg/dL); assay type: functional
Rattus norvegicus [8] = assay: Effect on intestinal calcium transport in weanling Sprague-Dawley rat assessed as increase in ratio of serosal to mucosal calcium level at 32 pmol/day, ip administered as 4 consecutive daily doses measured 24 hrs after last dose; assay type: functional
Rattus norvegicus [9] = assay: Effect on intestinal calcium transport in weanling Sprague-Dawley rat assessed as increase in ratio of serosal to mucosal calcium level at 35100 pmol/day, ip administered as 4 consecutive daily doses measured 24 hrs after last dose; assay type: functional
Rattus norvegicus [10] = assay: Effect on intestinal calcium transport in weanling Sprague-Dawley rat assessed as increase in ratio of serosal to mucosal calcium level at 7020 pmol/day, ip administered as 4 consecutive daily doses measured 24 hrs after last dose; assay type: functional
Rattus norvegicus [11] = assay: Effect on bone calcium mobilization in weanling Sprague-Dawley rat assessed as serum calcium level at 7020 pmol/day, ip administered as 4 consecutive daily doses measured 24 hrs after last dose (reference value: 4.2 to 4.9 mg/dL); assay type: functional
Rattus norvegicus [12] = assay: Effect on bone calcium mobilization in weanling Sprague-Dawley rat assessed as serum calcium level at 35100 pmol/day, ip administered as 4 consecutive daily doses measured 24 hrs after last dose (reference value: 4.2 to 4.9 mg/dL); assay type: functional

SMILES	Ratio Ki [1]	Ratio ED50 [2]	Ratio ED50 (HL-60)	Activity (Rattus norvegicus [3]) [mg/dL]	Activity (Rattus norvegicus [4]) [mg/dL]	Ratio (Rattus norvegicus [5])	Ratio (Rattus norvegicus [6])	Activity (Rattus norvegicus [7]) [mg/dL]	Ratio (Rattus norvegicus [8])	Ratio (Rattus norvegicus [9])	Ratio (Rattus norvegicus [10])	Activity (Rattus norvegicus [11]) [mg/dL]	Activity (Rattus norvegicus [12]) [mg/dL]
C=C1CC[C@H](O)C/C1=C/C=C1\CCC[C@]2(C)[C@@H]([C@H](C)CCCC(C)(C)O)CC[C@@H]12 [CALCIFEDIOL ANHYDROUS]	0.01	0.001	0.001										
C=C1CC/C(=C\C=C2/CCC[C@]3(C)[C@@H]([C@@H](C)CCCC(C)(C)O)CC[C@@H]23)C[C@H]1O	0.1	0.07	0.07										
C=C1CC/C(=C/C=C2\CCC[C@]3(C)[C@@H]([C@H](C)CCCC(C)(C)O)CC[C@@H]23)C[C@H]1O	0.2	0.7	2.2										
C=C1/C(=C\C=C2/CCC[C@]3(C)[C@@H]([C@H](C)CCCC(C)(C)O)CC[C@@H]23)C[C@@H](O)C[C@@H]1O [CALCITRIOL]				5	7.5								
C=C1CC/C(=C/C=C2\CCC[C@]3(C)[C@@H]([C@@H](C)CCCC(C)(C)O)CC[C@@H]23)C[C@H]1O	0.5	2	2.5										
C=C1[C@H](O)CC(=C/C=C2\CCC[C@]3(C)[C@@H]([C@@H](C)CCCC(C)(C)O)CC[C@@H]23)C[C@H]1O [DP001]	1	29	25										

Continued, in another order:

Ratio Ki [1]	Ratio ED50 [2]	SMILES	Ratio ED50 (HL-60)	Activity (Rattus norvegicus [3]) [mg/dL]	Activity (Rattus norvegicus [4]) [mg/dL]	Ratio (Rattus norvegicus [5])	Ratio (Rattus norvegicus [6])	Activity (Rattus norvegicus [7]) [mg/dL]	Ratio (Rattus norvegicus [8])	Ratio (Rattus norvegicus [9])	Ratio (Rattus norvegicus [10])	Activity (Rattus norvegicus [11]) [mg/dL]	Activity (Rattus norvegicus [12]) [mg/dL]
0.33	1	C=C1CC/C(=C/C=C2\CCC[C@]3(C)[C@@H]([C@@H](C)CCCC(C)(C)O)CC[C@@H]23)C(=C)[C@H]1O	4	4.9	9.7	12.6	10.2	4.8	7.9				
0.33	0.2	C=C1CC(=C)[C@H](O)C/C1=C/C=C1\CCC[C@]2(C)[C@@H]([C@@H](C)CCCC(C)(C)O)CC[C@@H]12	0.22	4.8	7.5	14.3	9.8	4.3	9				
0.05	0.0005	C=C1CC(=C)[C@H](O)C/C1=C/C=C1\CCC[C@]2(C)[C@@H]([C@H](C)CCCC(C)(C)O)CC[C@@H]12	0.005	4.4	5.4	9.4	5.7			9.7	10.2	8.2	
0.25	1	C=C1CC/C(=C/C=C2\CCC[C@]3(C)[C@@H]([C@H](C)CCCC(C)(C)O)CC[C@@H]23)C(=C)[C@H]1O	2	4.5	5.9	11.8	8.5			11.3	9.8	8.8	8.2
0.02	0.001	C=C1CC/C(=C\C=C2/CCC[C@]3(C)[C@@H]([C@H](C)CCCC(C)(C)O)CC[C@@H]23)C[C@H]1O	0.01										

From ChEMBL document CHEMBL3351472, “Synthesis and Biological Activity of 25-Hydroxy-2-methylene-vitamin D3 analogues monohydroxylated in the A-ring” (J Med Chem, 2014)
